A selection: hits, their analogues and other compounds. The true share with any hit is near 1.7%.
B2AR ag: human beta-2 adrenergic receptor agonism by FAP; Am2.2-beta2AR cells, FAP receptor internalization, flow cytometry; actives 0.43% (n = 340,000); response, % (concentration not given with the values); P07550;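 active = response above a set limit, near 3 SD of response in nonfluorescent compounds, cut at about 42% in these data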
Target sequence (P07550 whole entry, looked up): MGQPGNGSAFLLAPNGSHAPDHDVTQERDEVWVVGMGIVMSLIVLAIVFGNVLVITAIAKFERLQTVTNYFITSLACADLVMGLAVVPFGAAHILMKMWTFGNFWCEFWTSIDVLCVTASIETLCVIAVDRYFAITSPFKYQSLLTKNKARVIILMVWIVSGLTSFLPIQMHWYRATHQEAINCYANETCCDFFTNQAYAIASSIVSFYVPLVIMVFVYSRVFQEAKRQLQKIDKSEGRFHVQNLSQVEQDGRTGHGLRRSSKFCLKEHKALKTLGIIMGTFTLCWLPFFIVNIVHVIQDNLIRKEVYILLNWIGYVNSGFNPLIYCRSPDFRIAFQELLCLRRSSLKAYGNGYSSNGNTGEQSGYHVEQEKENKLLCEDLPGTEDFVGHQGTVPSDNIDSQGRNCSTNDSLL
CCR6 antagonist: antagonists of human CCR6 receptor. P51684. inhibition, % at 20 µM. AID 493098. actives 0.49% (n = 340,000). CHO-K1 CCR6 PathHunter beta-arrestin, luminescence, CCL20-stimulated;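 active = compounds whose inhibition of the agonist-driven luminescence signal at 20 µM reaches about 50%, limit read from the data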;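 also: cells stimulated with CCL20 at 14 nM final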
APJ agonist: APJ receptor agonism; P35414; actives 0.11% (n = 330,000); CHO-K1 APJ PathHunter beta-arrestin, luminescence; 0% DMSO wells, 100% apelin; activation, % at 20 µM;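 active = activation more than six SD over the plate average, tested at 20 µM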
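Test system: CHO-K1 APJ beta-arrestin complementation cell line. Amount: cell density 1000 per well. Controls: DMSO negative, 10 nM Apelin-13 positive. Signal: luminescent beta-gal fragment complementation, chemiluminescent substrate. Read-out basis: agonist-driven arrestin binding to APJ. Timing: compound stimulation 90 min at 25 °C, detection 60 min.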
APJ antag: APJ receptor antagonism; P35414; CHO-K1 APJ beta-arrestin complementation, luminescence; inhibition, % at 20 µM; actives 0.32% (n = 330,000); AID 2521;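 active = inhibition above about 40% at 20 µM, limit read from the data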;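 also: cells challenged with 10 nM apelin-13 agonist together with compound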
PfGluPho inh: PfG6PD (Plasmodium falciparum) enzyme inhibition. PfGluPho enzyme, NADPH resazurin-diaphorase fluorescence. inhibition, % at 20 µM. actives 0.78% (n = 350,000). AID 504690;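 active = inhibition reaching at least a set limit at 20 µM in the primary screen, cut at about 59% in these data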
CXCR6 block: blocks human CXCR6 beta-arrestin recruitment. O00574. CHO-K1 PathHunter CXCR6 beta-arrestin, luminescence. inhibition, % at 20 µM. actives 0.36% (n = 360,000); in the data active = inhibition above about 34%, passing the limit was not always enough;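 also: antagonist mode with CXCL16 agonist at 10 nM final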
Target sequence (O00574 whole entry, looked up): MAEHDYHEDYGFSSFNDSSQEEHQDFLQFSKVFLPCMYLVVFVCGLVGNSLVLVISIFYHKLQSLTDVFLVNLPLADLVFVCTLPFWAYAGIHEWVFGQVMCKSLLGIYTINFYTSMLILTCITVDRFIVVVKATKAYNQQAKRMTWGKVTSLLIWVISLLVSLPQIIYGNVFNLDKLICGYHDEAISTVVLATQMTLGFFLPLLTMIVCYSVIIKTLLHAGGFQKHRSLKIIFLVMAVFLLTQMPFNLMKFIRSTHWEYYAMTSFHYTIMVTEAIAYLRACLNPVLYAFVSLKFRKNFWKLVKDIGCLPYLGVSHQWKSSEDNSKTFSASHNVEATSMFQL
PfG6PD confirm: confirmation of Plasmodium falciparum G6PD inhibitors; inhibition, % at 20 µM; actives 34% (n = 2,400); AID 504753; recombinant PfGluPho, NADPH-diaphorase-resazurin fluorescence; shares compounds with PfGluPho inh;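 active = inhibition of at least 50% at 20 µM in any single replicate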
Diaphorase 10uM: diaphorase inhibition or oxidation at 10 uM NADPH; shares compounds with PfGluPho inh; AID 504862; actives 39% (n = 820); diaphorase-coupled resazurin reduction, fluorescence, NADPH 10 uM; inhibition, % at 20 µM;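 active = average inhibition reaching 50% or more with the compound at 20 µM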;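 also: resorufin red fluorescence formed as diaphorase reduces resazurin using NADPH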
Diaphorase 30uM: inhibits diaphorase or oxidizes, flagging false PfG6PD hits; actives 29% (n = 820); shares compounds with PfGluPho inh; inhibition, % at 20 µM; Diaphorase/resazurin coupled assay, resorufin fluorescence, 30 uM NADPH;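 active = inhibition averaging 50% or more, tested at 20 µM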
Large screens that a line does not name were inactive (follow-up assays come after a bar, where shown).

CC(=O)N1CCN(CC(=O)Nc2cc(F)ccc2C)CC1	none
CC(CCc1ccccc1)NC(=O)COC(=O)c1ccc([N+](=O)[O-])cc1 (stereo unspecified)	none
Cc1ccc(CNc2ccc(O)cc2)cc1	PfGluPho inh 86.0 | PfG6PD confirm 63.9 | Diaphorase 10uM inactive | Diaphorase 30uM inactive
CCOC(=O)c1cccc(NC(=O)/C=C/c2cccc([N+](=O)[O-])c2)c1	none
Cn1c(=O)[nH]c(=O)c2c1nc([N+](=O)[O-])n2Cc1ccccc1	B2AR ag 67, PfGluPho inh 86 | PfG6PD confirm 88 | Diaphorase 10uM inactive | Diaphorase 30uM 51
CNc1cncc(-c2cccc(OC)c2F)n1	none (no result: B2AR ag, CCR6 antagonist, APJ agonist, APJ antag, PfGluPho inh)
Cc1ccc(S(=O)(=O)/N=C2/C=C(Sc3ncn[nH]3)C(=O)c3ccccc32)cc1	B2AR ag 85.4, CCR6 antagonist 92.2, PfGluPho inh 119.7, CXCR6 block 81.2 (no result: APJ agonist, APJ antag) | PfG6PD confirm 103.1 | Diaphorase 10uM 88.9 | Diaphorase 30uM 93.1
COc1ccc(CNC(=O)c2sc(=S)n(-c3ccc(OC)cc3)c2N)cc1	PfGluPho inh 63.2 | PfG6PD confirm inactive
O=c1cc(-c2ccccc2Cl)oc2cccc(O)c12	none
CC(C)(C)OC(=O)NCc1ccc(CNC(=O)c2[nH]cnc2C(=O)NCC(=O)OCc2ccccc2)cc1	none
O=C(CCc1ccc(O)c(O)c1)N/N=C/c1ccc2c(c1)OCO2	PfGluPho inh 62 | PfG6PD confirm inactive
CN(CC(=O)Nc1c(Cl)cccc1Cl)C(=O)c1n[nH]c2ccccc12	none
CCn1c(NCc2c[nH]c3ccccc23)nc2ccccc21	none
CC(C)c1ccc(/C=C2\SC(=S)N(CC(=O)NCCCN3CCOCC3)C2=O)cc1	none
CS(=O)(=O)c1ccc(CNC(=O)C2(C(F)(F)F)C/C(=C\Cc3ccccc3)CCCO2)cc1 (stereo unspecified)	none
CC1=CC(=NOS(=O)(=O)c2ccc(C)cc2)CC(C)(C)C1	none (no result: B2AR ag, CCR6 antagonist, APJ agonist, APJ antag, PfGluPho inh)
Cc1cc2nc(/C(C#N)=C\c3ccc(-c4ccccc4C(=O)O)o3)[nH]c2cc1C	PfGluPho inh 59.6 | PfG6PD confirm inactive
C/C(=N\Nc1ccc(C)c(Cl)c1)c1cccnc1	PfGluPho inh 96.0 | PfG6PD confirm inactive
COc1ccc(C(=O)Nc2ccc(O)c3ccccc23)cc1	none
Cc1ccc(C)c(-n2nnc3ccccc3c2=O)c1	none (no result: B2AR ag, CCR6 antagonist, APJ agonist, APJ antag)
Cc1ccc2c(c1)N(CC(=O)NCC1CCCO1)C(=O)C(C(C)C)O2 (stereo unspecified)	none
CCc1nnc(NS(=O)(=O)c2ccc(NC(=O)c3cc(Cl)ccc3OC)cc2)s1	none
CC(C)C(=O)N[C@H]1CCC2C3CC=C4C[C@@H](O)CC[C@]4(C)C3CC[C@@]21C (stereo partly specified)	none
CC1Cc2ccccc2N1CC(=O)Nc1ccc(N2CCOCC2)cc1 (stereo unspecified)	none
Cc1ccccc1N/C(SCc1cccc(Br)c1)=C(/C#N)C(N)=O	PfGluPho inh 97 | PfG6PD confirm 67 | Diaphorase 10uM 61 | Diaphorase 30uM inactive
C[C@H](CO)N1C[C@H](C)[C@@H](CN(C)C(=O)NC2CCCCC2)Oc2ccc(NC(=O)Cc3ccccc3)cc2C1=O	none
CC(C)C(OC(=O)c1nsc(Cl)c1Cl)C(=O)NC1CCCCC1 (stereo unspecified)	none
CC(=O)Nc1ccc(C23CC4CC(CC(C4)C2)C3)cc1	none
COC(=O)c1cccc(NS(=O)(=O)c2cccs2)c1C	none (no result: APJ agonist, APJ antag)
Cc1nc2ccccc2c(=O)n1NC(=O)CCC(=O)O	none
Cc1ccc(C(=O)Nc2ccc(N3CCN(C(=O)c4cccs4)CC3)cc2)c(Cl)c1	none
Cn1cc(Cc2ccccc2)c(=O)c(Cc2ccccc2)c1	none (no result: APJ agonist, APJ antag)
CCS(=O)(=O)c1cc([N+](=O)[O-])c(Sc2ccccc2NC(C)=O)s1	PfGluPho inh 61.9 | PfG6PD confirm inactive
CCCCCCCCSC1=CC(=O)C(OC)=C(OC)C1=O	PfGluPho inh 125.0, CXCR6 block 39.1 (no result: B2AR ag, CCR6 antagonist, APJ agonist, APJ antag) | PfG6PD confirm 86.2 | Diaphorase 10uM 67.1 | Diaphorase 30uM inactive
CC(C)(C)c1ccc(OCCn2nc(C(=O)O)c3ccccc3c2=O)cc1	PfGluPho inh 62.4 | PfG6PD confirm inactive
Cc1nc2c(o1)C(=O)c1ccccc1C2=Nc1ccccc1	PfGluPho inh 104 (no result: APJ agonist, APJ antag) | PfG6PD confirm 50 | Diaphorase 10uM 53 | Diaphorase 30uM inactive
COc1ccc(NC(=O)COC(=O)CNC(=O)c2cc(OC)c(OC)c(OC)c2)cc1	none
CCOC(=O)c1sc(=S)n(C)c1NC(=O)c1ccc(F)cc1	PfGluPho inh 72 | PfG6PD confirm inactive
O=[N+]([O-])c1ccc2c(c1)-c1ccccc1C2O (stereo unspecified)	PfGluPho inh 113.5 (no result: B2AR ag, CCR6 antagonist, APJ agonist, APJ antag) | PfG6PD confirm 97.3 | Diaphorase 10uM inactive | Diaphorase 30uM inactive
CC(C)Cn1c([N+](=O)[O-])nc2c1c(=O)[nH]c(=O)n2C	PfGluPho inh 71 | PfG6PD confirm 55 | Diaphorase 10uM inactive | Diaphorase 30uM inactive
CCCCCn1c(-c2ccco2)nc2nc3ccccc3nc21	PfGluPho inh 64 | PfG6PD confirm inactive
CN1CCN(C2=C(Cl)C(=O)c3ccccc3C2=O)CC1	PfGluPho inh 107 (no result: APJ agonist, APJ antag) | PfG6PD confirm 75 | Diaphorase 10uM 74 | Diaphorase 30uM 77
O=C(N/N=C/c1cccc(Oc2ccc([N+](=O)[O-])cc2[N+](=O)[O-])c1)c1cncc(Br)c1	PfGluPho inh 98 | PfG6PD confirm 69 | Diaphorase 10uM 69 | Diaphorase 30uM 58
COc1ccc(C(=O)Nc2nnc(S(=O)(=O)N3CCOCC3)s2)cc1	PfGluPho inh 78.4 | PfG6PD confirm 51.1 | Diaphorase 10uM inactive | Diaphorase 30uM inactive
Cc1cccc2c3c([nH]c12)CCNC3	none
COC(=O)Cn1ccnc1[N+](=O)[O-]	none (no result: B2AR ag, CCR6 antagonist, APJ agonist, APJ antag)
N=c1n(CCN2CCOCC2)c2ccccc2n1CC(=O)c1ccc(Cl)c(Cl)c1	PfGluPho inh 114 | PfG6PD confirm inactive
CC(C)CSc1nc2c(c(=O)[nH]c(=O)n2C)n1CC(O)COc1cccc2ccccc12 (stereo unspecified)	PfGluPho inh 64 (no result: APJ agonist, APJ antag) | PfG6PD confirm inactive
Cc1ccc(Cc2c(-c3ccc(Cl)cc3)nc3ccc(Br)cn23)cc1	PfGluPho inh 66.9 (no result: B2AR ag, CCR6 antagonist, APJ agonist, APJ antag) | PfG6PD confirm inactive
CC1(C)CC(=O)C2=C(C1)N=C1c3ccccc3C(=O)C1C2c1ccc(Cl)cc1 (stereo unspecified)	PfGluPho inh 83.7 | PfG6PD confirm inactive

Screens from PubChem.
